Values after ≈ are worked out from the molar mass of the structure shown.
Assays:
[1] = test system: Escherichia coli; assay: Antibacterial activity against Escherichia coli ATCC 25922 after 16 to 20 hrs by two fold serial dilution method; type: functional
Summary of the method: (§1)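 MIC as lowest concentration giving complete inhibition of growth after 20 h; at least three independent experiments, each in duplicate.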

[2] = test system: Pseudomonas aeruginosa; assay: Antibacterial activity against Pseudomonas aeruginosa ATCC 27853 after 16 to 20 hrs by two fold serial dilution method; type: functional; summary of the method: as §1
[3] = test system: Klebsiella pneumoniae; assay: Antibacterial activity against Klebsiella pneumoniae ATCC 13383 after 16 to 20 hrs by two fold serial dilution method; type: functional; summary of the method: as §1
[4] = test system: Staphylococcus aureus; assay: Antibacterial activity against methicillin-resistant Staphylococcus aureus ATCC 33591 after 16 to 20 hrs by two fold serial dilution method; type: functional
Summary of the method: (§2)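 Broth MIC: the lowest concentration giving complete growth inhibition after 20 h. Run at least three times, in duplicate each time.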

[5] = test system: Staphylococcus epidermidis; assay: Antibacterial activity against methicillin-resistant Staphylococcus epidermidis RP62A after 16 to 20 hrs by two fold serial dilution method; type: functional; summary of the method: as §2
[6] = test system: Enterococcus faecalis; assay: Antibacterial activity against vancomycin resistant Enterococcus faecalis ATCC 700802 after 16 to 20 hrs by two fold serial dilution method; type: functional; summary of the method: as §2
[7] = Hemolytic activity in human RBC after 1 hr; type: ADME, cell-based, Erythrocyte; settings: human red blood cells
Summary of the method: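 Fresh K2EDTA human RBCs, PBS-washed, as 5% v/v suspension mixed 1:1 with compound dilutions, 37 °C for 1 h. Supernatant after centrifugation diluted in PBS, A540 read. % hemolysis relative to 2% Triton X-100 (positive) and PBS (negative). At least three runs, each in duplicate.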

[8] = Cytotoxicity against human HK2 cells assessed as cell viability at 25 ug/ml after 24 hrs by MTT assay; type: toxicity, cell-based; settings: hk-2, 24 h
Summary of the method: (§3)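 Cells seeded at 5×10^4 per well and left 12 h, then exposed 24 h to compound at 100, 50, 25, 12.5 or 6.25 μg/mL diluted in medium. Medium replaced, MTT added for 4 h, solubilized 12 h at 37 °C, A550 read; viability % = (A − Ablank)/(Acontrol − Ablank) × 100. Run at least three times.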

[9] = Cytotoxicity against human K562 cells assessed as cell viability at 25 ug/ml after 24 hrs by MTT assay; type: toxicity, cell-based; settings: k562, 24 h; summary of the method: as §3

With `NCCCC[C@H](N)C(=O)N[C@@H](Cc1ccccc1)CN(CC(=O)NCc1cccc2ccccc12)C(=O)CC12CC3CC(CC(C3)C1)C2` the MIC [1] was 12.5 µg/mL (≈ 19.2 µM), the MIC [2] was 6.12 µg/mL (≈ 9.39 µM) and the MIC [3] was 12.5 µg/mL (≈ 19.2 µM). For the same compound, the MIC [4] was 6.25 µg/mL (≈ 9.59 µM), the MIC [5] was 6.25 µg/mL (≈ 9.59 µM) and the MIC [6] was 12.5 µg/mL (≈ 19.2 µM). For the same compound, the HC50 at 1 h [7] was 225 µg/mL, the Activity [8] was “Non-Toxic” and the Activity [9] was “Non-Toxic”.
Work on `NCCCC[C@H](N)C(=O)N[C@@H](Cc1ccccc1)CN(CC(=O)NCc1ccc(-c2ccccc2)cc1)C(=O)CC12CC3CC(CC(C3)C1)C2` yielded an MIC [1] of 6.25 µg/mL (≈ 9.22 µM), an MIC [2] of 12.5 µg/mL (≈ 18.4 µM) and an MIC [3] of 12.5 µg/mL (≈ 18.4 µM). It also gave an MIC [4] of 6.25 µg/mL (≈ 9.22 µM), an MIC [5] of 6.25 µg/mL (≈ 9.22 µM) and an MIC [6] of 6.25 µg/mL (≈ 9.22 µM). The HC50 at 1 h [7] was 160 µg/mL, the Activity [8] was “Non-Toxic” and the Activity [9] was “Non-Toxic”.
`NCCCC[C@H](N)C(=O)N[C@@H](Cc1ccccc1)CN(CC(=O)NCc1cccc2ccccc12)C(=O)c1ccc2ccccc2c1` showed an MIC [1] of 25 µg/mL (≈ 39.7 µM), an MIC [2] of 12.5 µg/mL (≈ 19.8 µM) and an MIC [3] of 25 µg/mL (≈ 39.7 µM). It also gave an MIC [4] of 25 µg/mL (≈ 39.7 µM), an MIC [5] of 12.5 µg/mL (≈ 19.8 µM) and an MIC [6] of 25 µg/mL (≈ 39.7 µM). For the same compound, the HC50 at 1 h [7] was 290 µg/mL, the Activity [8] was “Non-Toxic” and the Activity [9] was “Non-Toxic”.
For `NCCCC[C@@H](CN(CC(=O)NCc1cccc2ccccc12)C(=O)c1ccc2ccccc2c1)NC(=O)[C@@H](N)CCCCN`, the MIC [1] was over 50 µg/mL, the MIC [2] was over 50 µg/mL and the MIC [3] was over 50 µg/mL. It also gave an MIC [4] of over 50 µg/mL, an MIC [5] of over 50 µg/mL and an MIC [6] of over 50 µg/mL.
Work on `NCCCC[C@H](N)C(=O)N[C@@H](Cc1ccccc1)CN(CC(=O)NCc1ccc(C(F)(F)F)cc1)C(=O)CC12CC3CC(CC(C3)C1)C2` yielded an MIC [1] of 6.25 µg/mL (≈ 9.33 µM), an MIC [2] of 12.5 µg/mL (≈ 18.7 µM) and an MIC [3] of 6.25 µg/mL (≈ 9.33 µM). It also gave an MIC [4] of 6.25 µg/mL (≈ 9.33 µM), an MIC [5] of 3.12 µg/mL (≈ 4.66 µM) and an MIC [6] of 6.25 µg/mL (≈ 9.33 µM). For the same compound, the HC50 at 1 h [7] was 200 µg/mL, the Activity [8] was “Non-Toxic” and the Activity [9] was “Non-Toxic”.
Work on `N=C(N)NCCC[C@H](N)C(=O)N[C@@H](CCCCN)C(=O)N[C@@H](Cc1ccccc1)CN(CC(=O)NCC12CC3CC(CC(C3)C1)C2)C(=O)CC12CC3CC(CC(C3)C1)C2` yielded an MIC [1] of 6.25 µg/mL (≈ 7.66 µM), an MIC [2] of 6.25 µg/mL (≈ 7.66 µM) and an MIC [3] of over 25 µg/mL. For the same compound, the MIC [4] was 3.12 µg/mL (≈ 3.82 µM), the MIC [5] was 3.12 µg/mL (≈ 3.82 µM) and the MIC [6] was 6.25 µg/mL (≈ 7.66 µM). The HC50 at 1 h [7] was 250 µg/mL, the Activity [8] was “Non-Toxic” and the Activity [9] was “Non-Toxic”.
`NCCCC[C@H](N)CN(CC(=O)NCc1cccc2ccccc12)C(=O)c1ccc2ccccc2c1` showed an MIC [1] of 25 µg/mL (≈ 51.8 µM), an MIC [2] of 6 µg/mL (≈ 12.4 µM) and an MIC [3] of 25 µg/mL (≈ 51.8 µM). It also gave an MIC [4] of 25 µg/mL (≈ 51.8 µM), an MIC [5] of 25 µg/mL (≈ 51.8 µM) and an MIC [6] of 25 µg/mL (≈ 51.8 µM).
`NCCCC[C@@H](CN(CC(=O)NCc1cccc2ccccc12)C(=O)CC12CC3CC(CC(C3)C1)C2)NC(=O)[C@@H](N)CCCCN` showed an MIC [1] of over 50 µg/mL, an MIC [2] of over 50 µg/mL and an MIC [3] of over 50 µg/mL. For the same compound, the MIC [4] was over 50 µg/mL, the MIC [5] was over 50 µg/mL and the MIC [6] was over 50 µg/mL.
With `NCCCC[C@H](N)C(=O)N[C@@H](Cc1ccccc1)CN(CC(=O)NCc1cc(C(F)(F)F)cc(C(F)(F)F)c1)C(=O)CC12CC3CC(CC(C3)C1)C2` the MIC [1] was 3.12 µg/mL (≈ 4.23 µM), the MIC [2] was 6.25 µg/mL (≈ 8.47 µM) and the MIC [3] was 6.25 µg/mL (≈ 8.47 µM). It also gave an MIC [4] of 3.12 µg/mL (≈ 4.23 µM), an MIC [5] of 3.12 µg/mL (≈ 4.23 µM) and an MIC [6] of 6.25 µg/mL (≈ 8.47 µM). For the same compound, the HC50 at 1 h [7] was 210 µg/mL, the Activity [8] was “Non-Toxic” and the Activity [9] was “Non-Toxic”.
`NCCCC[C@@H](CN(CC(=O)NCc1cccc2ccccc12)C(=O)CCCN)NC(=O)c1ccc2ccccc2c1` showed an MIC [1] of over 50 µg/mL, an MIC [2] of over 50 µg/mL and an MIC [3] of over 50 µg/mL. For the same compound, the MIC [4] was 25 µg/mL (≈ 44 µM), the MIC [5] was 25 µg/mL (≈ 44 µM) and the MIC [6] was 25 µg/mL (≈ 44 µM).
`CCCCCCCCCC(=O)N[C@@H](Cc1c[nH]c2ccccc12)C(=O)N[C@@H](CC(N)=O)C(=O)N[C@@H](CC(=O)O)C(=O)N[C@@H]1C(=O)NCC(=O)N[C@@H](CCCN)C(=O)N[C@@H](CC(=O)O)C(=O)N[C@H](C)C(=O)N[C@@H](CC(=O)O)C(=O)NCC(=O)N[C@H](CO)C(=O)N[C@@H]([C@H](C)CC(=O)O)C(=O)N[C@@H](CC(=O)c2ccccc2N)C(=O)O[C@@H]1C` [DAPTOMYCIN] gave an MIC [1] of over 50 µg/mL, an MIC [2] of over 50 µg/mL and an MIC [3] of over 50 µg/mL. It also gave an MIC [4] of 0.5 µg/mL (≈ 0.309 µM), an MIC [5] of 0.5 µg/mL (≈ 0.309 µM) and an MIC [6] of 1 µg/mL (≈ 0.617 µM).
COLISTIN showed an MIC [1] of 0.5 µg/mL, an MIC [2] of 1 µg/mL and an MIC [3] of 0.5 µg/mL. The MIC [4] was over 50 µg/mL, the MIC [5] was over 50 µg/mL and the MIC [6] was over 50 µg/mL.

— ChEMBL document CHEMBL3853323, “Small Antimicrobial Agents Based on Acylated Reduced Amide Scaffold” (J Med Chem, 2016)
